According to ChEMBL document CHEMBL1124514, “Synthesis and antiviral activity of the nucleotide analogue (S)-1-[3-hydroxy-2-(phosphonylmethoxy)propyl]cytosine” (1989):
Converted amounts (≈) assume the structure as drawn.

Key:
Format in all cases: functional
[1] = tested on: Human alphaherpesvirus 1; assay: Antiviral activity of the compound, determined by plaque-reduction assay against Herpes simplex virus (HSV) type 1, BW5 strain in Vero cells; details: Human alphaherpesvirus 1, Vero; read-out: ID50 (the source's name)
Outline: (§1)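 Plaque reduction: confluent monolayers (Vero for HSV, MRC-5 for HCMV) infected with 30-50 PFU in PBS, 1 h adsorption, then compound dilutions in EMEM with 10% fetal bovine serum; 48 h at 37 °C, 5% CO2; fixed, Carbol fuchsin stained, plaques counted. ID50 = concentration reducing plaque number by 50% versus virus control.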

[2] = tested on: Human alphaherpesvirus 2; assay: Antiviral activity determined by plaque-reduction assay against Herpes simplex virus type 2, G strain in Vero cells; details: Human alphaherpesvirus 2, Vero; read-out: ID50 (the source's name); outline: as §1
[3] = tested on: Human betaherpesvirus 5; assay: Antiviral activity determined by plaque-reduction assay against Human cytomegalovirus, AD-169 strain in MRC-5 cells; details: Human betaherpesvirus 5, MRC5; read-out: ID50 (the source's name); outline: as §1
[4] = tested on: Mus musculus; assay: Percentage survival of mice after intraperitoneal administration of compound at 0.1 mg/kg per day in experiment 2; survival/ tested =5/10; details: ip
Outline: (§2)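 Female Swiss mice (16–18 g) infected ip with (2-6) × 10^2 PFU HSV 1 HL-34, randomized into groups of 10. Ip dosing started 3 h postinfection, twice daily for 5 consecutive days; vehicle 0.2% carboxymethylcellulose with 0.2% Tween 80 in water. Mortality followed 21 days; survival by Fisher's exact test, mean survival time by Gehan-Wilcoxon.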

[5] = species on record: Cavia porcellus; assay: Total score of lesion formation in HSV-1 cutaneous infection in guinea pig at 0.1% HPMPC
[6] = species on record: Cavia porcellus; assay: Duration of time of lesion formation in HSV-1 cutaneous infection in guinea pig at 1% HPMPC
[7] = tested on: Mus musculus; assay: Percentage survival of mice after intraperitoneal administration of compound at 100 mg/kg per day in experiment 1; survival/ tested =10/10; details: ip; outline: as §2
[8] = tested on: Mus musculus; assay: Percentage survival of mice after intraperitoneal administration of compound at 1 mg/kg per day in experiment 2; survival/ tested =9/10; details: ip; outline: as §2
[9] = tested on: Mus musculus; assay: Mean survival time of mice was determined after intraperitoneal administration of compound at 100 mg/kg per day in experiment 1; outline: as §2
[10] = species on record: Cavia porcellus; assay: Total score of healing period in HSV-1 cutaneous infection in guinea pig at 5% HPMPC
[11] = species on record: Cavia porcellus; assay: Total score of healing period in HSV-1 cutaneous infection in guinea pig 1%HPMPC
[12] = species on record: Cavia porcellus; assay: Total score of lesion formation in HSV-1 cutaneous infection in guinea pig at 5% HPMPC
[13] = tested on: Mus musculus; assay: Percentage survival of mice after intraperitoneal administration of compound at 10 mg/kg per day in experiment 1; survival/ tested =10/10; details: ip; outline: as §2
[14] = tested on: Mus musculus; assay: Mean survival time of mice was determined after intraperitoneal administration of compound at 1 mg/kg per day in experiment 2; outline: as §2
[15] = tested on: Mus musculus; assay: Percentage survival of mice after intraperitoneal administration of compound at 10 mg/kg per day in experiment 2; survival/ tested =10/10; details: ip; outline: as §2
[16] = species on record: Cavia porcellus; assay: Duration of time of healing period in HSV-1 cutaneous infection in guinea pig at 5% HPMPC
[17] = tested on: Mus musculus; assay: Mean survival time of mice was determined after intraperitoneal administration of compound at 200 mg/kg per day in experiment 1; outline: as §2
[18] = species on record: Cavia porcellus; assay: Duration of time of lesion formation in HSV-1 cutaneous infection in guinea pig at 0.1% HPMPC
[19] = species on record: Cavia porcellus; assay: Duration of time of healing period in HSV-1 cutaneous infection in guinea pig at 0.1% HPMPC
[20] = tested on: Mus musculus; assay: Percentage survival of mice after intraperitoneal administration of compound at 200 mg/kg per day in experiment 1; survival/ tested =10/10; details: ip; outline: as §2
[21] = species on record: Cavia porcellus; assay: Mean of severity score obtained from five different individuals at 1% HPMPC
[22] = species on record: Cavia porcellus; assay: Mean of severity score obtained from five different individuals at 0.1% HPMPC
[23] = tested on: Mus musculus; assay: Mean survival time of mice was determined after intraperitoneal administration of compound at 10 mg/kg per day in experiment 2; outline: as §2
[24] = species on record: Cavia porcellus; assay: Duration of time of healing period in HSV-1 cutaneous infection in guinea pig at 1% HPMPC
[25] = species on record: Cavia porcellus; assay: Total score of lesion formation in HSV-1 cutaneous infection in guinea pig at 1% HPMPC
[26] = tested on: Mus musculus; assay: Mean survival time of mice was determined after intraperitoneal administration of compound at 10 mg/kg per day in experiment 1; outline: as §2
[27] = species on record: Cavia porcellus; assay: Duration of time of lesion formation in HSV-1 cutaneous infection in guinea pig at 5% HPMPC
[28] = species on record: Cavia porcellus; assay: Total score of healing period in HSV-1 cutaneous infection in guinea pig at 0.1% HPMPC
[29] = tested on: Mus musculus; assay: Mean survival time of mice was determined after intraperitoneal administration of compound at 0.1 mg/kg per day in experiment 2; outline: as §2
[30] = tested on: Human alphaherpesvirus 1; assay: Antiviral activity of the compound, determined by plaque-reduction assay against thymidine kinase deficient Herpes simplex virus type 1, Z826 strain in Vero cells; details: Human alphaherpesvirus 1, Vero; read-out: ID50 (the source's name); outline: as §1
[31] = species on record: Cavia porcellus; assay: Mean of severity score obtained from five different individuals at 5% HPMPC
[32] = tested on: Mus musculus; assay: Percentage survival of mice after intraperitoneal administration of compound at 50 mg/kg per day in experiment 1; survival/ tested =5/10; details: ip; outline: as §2
[33] = species on record: Cavia porcellus; assay: Total score of lesion formation in HSV-1 cutaneous infection in guinea pig at 5% ACV
[34] = tested on: Human alphaherpesvirus 2; assay: In vitro antiviral activity determined by plaque-reduction assay against Herpes simplex virus type 2, G strain in Vero cells; details: Human alphaherpesvirus 2, Vero; read-out: ID50 (the source's name); outline: as §1
[35] = tested on: Mus musculus; assay: Percentage survival of mice after intraperitoneal administration of compound at 100 mg/kg per day in experiment 1; survival/ tested =7/10; details: ip; outline: as §2
[36] = species on record: Cavia porcellus; assay: Total score of healing period in HSV-1 cutaneous infection in guinea pig at 5% ACV
[37] = species on record: Cavia porcellus; assay: Mean of severity score obtained from five different individuals at 5% ACV
[38] = tested on: Mus musculus; assay: Percentage survival of mice after intraperitoneal administration of compound at 200 mg/kg per day in experiment 2; survival/ tested =7/9; details: ip; outline: as §2
[39] = species on record: Cavia porcellus; assay: Duration of time of lesion formation in HSV-1 cutaneous infection in guinea pig at 5%ACV
[40] = species on record: Cavia porcellus; assay: Duration of time of healing period in HSV-1 cutaneous infection in guinea pig at 5%ACV
[41] = tested on: Human alphaherpesvirus 1; assay: In vitro antiviral activity of the compound, determined by plaque-reduction assay against thymidine kinase deficient Herpes simplex virus type 1, Z826 strain in Vero cells; details: Human alphaherpesvirus 1, Vero; read-out: ID50 (the source's name); outline: as §1
[42] = tested on: Mus musculus; assay: Percentage survival of mice after intraperitoneal administration of compound at 200 mg/kg per day in experiment 1; survival/ tested =3/4; details: ip
[43] = tested on: Human alphaherpesvirus 1; assay: In vitro antiviral activity of the compound, determined by plaque-reduction assay against Herpes simplex virus (HSV) type 1, BW5 strain in Vero cells; details: Human alphaherpesvirus 1, Vero; read-out: ID50 (the source's name); outline: as §1

How did the IC50 [1] turn out when `Nc1ccn(CCOCP(=O)(O)O)c(=O)n1` was run?
Its IC50 is greater than 100 µg/mL.

What about the IC50 [2] of the same compound?
Its IC50 is greater than 100 µg/mL.

And the IC50 [3]?
The IC50 was greater than 2.7 µg/mL.

How did the survival at 0.1 mg/kg/day [4] turn out when `Nc1ccn(C[C@@H](CO)OCP(=O)(O)O)c(=O)n1.O.O` [CIDOFOVIR] was run?
The survival at 0.1 mg/kg/day was 50%.

And the Total score [5]?
The Total score was 8.2.

What about the Duration time [6] of the same compound?
The Duration time was 3.8.

What about the survival at 100 mg/kg/day [7] of the same compound?
Its survival at 100 mg/kg/day is 100%.

And the survival at 1 mg/kg/day [8]?
Its survival at 1 mg/kg/day is 90%.

What about the Mean survival time [9] of the same compound?
Its Mean survival time is 21 days.

And the Total score [10]?
Its Total score is 85.4.

And the Total score [11]?
Its Total score is 75.

What about the Total score [12] of the same compound?
The Total score was 3.

And the survival at 10 mg/kg/day [13]?
The survival at 10 mg/kg/day was 100%.

What about the Mean survival time [14] of the same compound?
Its Mean survival time is 19.7 days.

What about the survival at 10 mg/kg/day [15] of the same compound?
The survival at 10 mg/kg/day was 100%.

What about the Duration time [16] of the same compound?
Its Duration time is 4.2.

And the Mean survival time [17]?
The Mean survival time was 21 days.

And the Duration time [18]?
The Duration time was 3.8.

And the Duration time [19]?
Its Duration time is 4.4.

What about the IC50 [1] of the same compound?
The IC50 was 5.4 µg/mL.

What about the survival at 200 mg/kg/day [20] of the same compound?
Its survival at 200 mg/kg/day is 100%.

What about the Severity mean [21] of the same compound?
Its Severity mean is 1.

And the IC50 [2]?
Its IC50 is 2.3 µg/mL.

What about the Severity mean [22] of the same compound?
The Severity mean was 1.4.

And the Mean survival time [23]?
Its Mean survival time is 21 days.

What about the Duration time [24] of the same compound?
The Duration time was 3.8.

What about the Total score [25] of the same compound?
The Total score was 7.

What about the Mean survival time [26] of the same compound?
Its Mean survival time is 21 days.

And the Duration time [27]?
The Duration time was 2.2.

And the IC50 [3]?
Its IC50 is 0.22 µg/mL.

What about the Total score [28] of the same compound?
The Total score was 72.8.

And the Mean survival time [29]?
Its Mean survival time is 14.9 days.

And the IC50 [30]?
The IC50 was 0.7 µg/mL.

What about the Severity mean [31] of the same compound?
The Severity mean was 0.8.

`Nc1nc2c(ncn2COCCO)c(=O)[nH]1` [ACYCLOVIR] was tested. Which survival at 50 mg/kg/day [32] did it give?
Its survival at 50 mg/kg/day is 50%.

What about the Total score [33] of the same compound?
The Total score was 14.

What about the IC50 [34] of the same compound?
Its IC50 is 0.3 µg/mL (≈ 1.33 µM).

And the survival at 100 mg/kg/day [35]?
Its survival at 100 mg/kg/day is 70%.

And the Total score [36]?
Its Total score is 60.4.

And the Severity mean [37]?
Its Severity mean is 2.4.

What about the survival at 200 mg/kg/day [38] of the same compound?
Its survival at 200 mg/kg/day is 78%.

And the Duration time [39]?
Its Duration time is 5.4.

What about the Duration time [40] of the same compound?
The Duration time was 4.2.

And the IC50 [41]?
Its IC50 is 4.3 µg/mL (≈ 19.1 µM).

What about the survival at 200 mg/kg/day [42] of the same compound?
The survival at 200 mg/kg/day was 75%.

And the IC50 [43]?
The IC50 was 0.5 µg/mL (≈ 2.22 µM).

For `Nc1ncnc2c1ncn2C[C@@H](CO)OCP(=O)(O)O`, which IC50 [1] is on record?
The IC50 was 9.3 µg/mL (≈ 30.7 µM).

And the IC50 [2]?
Its IC50 is 25.2 µg/mL (≈ 83.1 µM).

And the IC50 [3]?
The IC50 was 0.27 µg/mL (≈ 0.89 µM).

And the IC50 [30]?
Its IC50 is 3.2 µg/mL (≈ 10.6 µM).

`Nc1nc2c(ncn2COC(CO)CO)c(=O)[nH]1` [GANCICLOVIR] was tested. Which IC50 [1] did it give?
Its IC50 is 0.23 µg/mL (≈ 0.901 µM).

And the IC50 [2]?
Its IC50 is 0.94 µg/mL (≈ 3.68 µM).

And the IC50 [3]?
Its IC50 is 1.8 µg/mL (≈ 7.05 µM).

And the IC50 [30]?
The IC50 was greater than 10 µg/mL.
